Test results from ChEMBL document CHEMBL1125932 (1991).
≈ marks a conversion by molar mass, not a printed value.

Experiments:
Format in all cases: functional
ESM [1] = test: Concentration required to cause a microscopically detectable alteration of normal cell morphology in ESM cells; conditions: Homo sapiens
Procedure, shortened: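 ESM cells were examined under the microscope. The value is the minimum concentration causing a microscopically detectable change in normal cell morphology.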

ESM [2] = test: Concentration required to inhibit HSV-1 (McIntyre) induced cytopathogenicity in ESM cells by 50%; conditions: Homo sapiens; read-out: MIC
Procedure, shortened: (§1)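 Embryonic skin-muscle (ESM) cell cultures were infected with 100 CCID50 of virus (1 CCID50 being the infective dose for 50% of cultures).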

HEL [3] = test: Concentration required to inhibit TK-VZV (YSR) induced cytopathogenicity in HEL cells by 50%; conditions: Homo sapiens
HEL [4] = test: Concentration required to inhibit TK-VZV (07-1) induced cytopathogenicity in HEL cells by 50%; conditions: Homo sapiens; read-out: MIC
ESM [5] = test: Concentration required to inhibit HSV-2(196) induced cytopathogenicity in ESM cells by 50%; conditions: Homo sapiens; read-out: MIC; procedure, shortened: as §1
HEL [6] = test: Concentration required to inhibit VZV (YS) induced cytopathogenicity in HEL cells by 50%; conditions: Homo sapiens; read-out: MIC
HEL [7] = test: Concentration required to inhibit CMV (AD-169) induced cytopathogenicity in HEL cells by 50%; conditions: Homo sapiens; read-out: MIC
ESM [8] = test: Concentration required to inhibit TK-HSV-1 (B2006) induced cytopathogenicity in ESM cells by 50%; conditions: Homo sapiens; procedure, shortened: as §1
ESM [9] = test: Concentration required to inhibit TK-HSV-1 ([…]) induced cytopathogenicity in ESM cells by 50%; conditions: Homo sapiens; procedure, shortened: as §1
HEL [10] = test: Concentration required to inhibit CMV (Davis) induced cytopathogenicity in HEL cells by 50%; conditions: Homo sapiens
ESM [11] = test: Concentration required to inhibit HSV-1 (F) induced cytopathogenicity in ESM cells by 50%; conditions: Homo sapiens; read-out: MIC; procedure, shortened: as §1
HEL [12] = test: Concentration required to cause 50% reduction in HEL cell growth.; conditions: Homo sapiens; read-out: MIC
ESM [13] = test: Concentration required to cause 50% reduction in cellular DNA synthesis in ESM cells; conditions: Homo sapiens; read-out: MIC
Procedure, shortened: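 In ESM cells, cellular DNA synthesis was monitored by incorporation of [methyl-3H]dThd. The value is the concentration causing a 50% reduction in incorporation.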

ESM [14] = test: Concentration required to inhibit HSV-2(lyons) induced cytopathogenicity in ESM cells by 50%; conditions: Homo sapiens; read-out: MIC; procedure, shortened: as §1
ESM [15] = test: Concentration required to inhibit HSV-2(G) induced cytopathogenicity in ESM cells by 50%; conditions: Homo sapiens; read-out: MIC; procedure, shortened: as §1
ESM [16] = test: Concentration required to inhibit VV induced cytopathogenicity in ESM cells by 50%.; conditions: Homo sapiens; procedure, shortened: as §1
HEL [17] = test: Concentration required to inhibit VZV (oka) induced cytopathogenicity in HEL cells by 50%; conditions: Homo sapiens; read-out: MIC
ESM [18] = test: Concentration required to inhibit HSV-1 (KOS) induced cytopathogenicity in ESM cells by 50%; conditions: Homo sapiens; read-out: MIC; procedure, shortened: as §1
ESM [19] = test: Concentration required to inhibit VV induced cytopathogenicity in ESM cells by 50%; conditions: Homo sapiens; procedure, shortened: as §1
HEL [20] = test: Concentration required to cause 50% reduction in HEL cell growth; conditions: Homo sapiens

Row | Compound | MIC (ESM [1]) [µg/mL] | EC50 for inhibiting virus-induced cytopathogenicity (ESM [2]) [µg/mL] | MIC (HEL [3]) [µg/mL] | EC50 (HEL [4]) [µg/mL] | EC50 (ESM [5]) [µg/mL] | EC50 (HEL [6]) [µg/mL] | EC50 (HEL [7]) [µg/mL] | MIC (ESM [8]) [µg/mL] | MIC (ESM [9]) [µg/mL] | MIC (HEL [10]) [µg/mL] | EC50 (ESM [11]) [µg/mL] | 50% cell growth inhibitory concentration (CC50) (HEL [12]) [µg/mL] | IC50 (DNA synthesis inhibition) (ESM [13]) [µg/mL] | EC50 (50% inhibition of virus cytopathogenicity) (ESM [14]) [µg/mL] | EC50 (ESM [15]) [µg/mL] | MIC (ESM [16]) [µg/mL] | EC50 (HEL [17]) [µg/mL] | 50% inhibitory concentration against virus-induced cytopathogenicity (EC50) (ESM [18]) [µg/mL] | MIC (ESM [19]) [µg/mL] | MIC (HEL [20]) [µg/mL]
1 | Cc1cn2c(O)c3ncn(COCCO)c3nc2n1 | > 400 | 1 | > 400 | 400 (≈ 1520 µM) | 0.7 (≈ 2.66 µM) | 25 (≈ 95 µM) | 200 (≈ 760 µM) | > 400 | > 400 | > 400 | 0.7 (≈ 2.66 µM) | > 200 | > 200 | 0.4 | 2 (≈ 7.6 µM) | > 400 | 20 (≈ 76 µM) | 0.7 |  | 
2 | OCC(CO)OCn1cnc2c(O)n3ccnc3nc21 | > 400 | 0.7 | 300 (≈ 1070 µM) | 400 (≈ 1430 µM) | 2 (≈ 7.16 µM) | > 400 | 150 (≈ 537 µM) | > 400 | 150 (≈ 537 µM) | 200 (≈ 716 µM) | 0.7 (≈ 2.51 µM) | > 200 | > 200 | 0.7 | 2 (≈ 7.16 µM) | > 400 | 400 (≈ 1430 µM) | 0.7 |  | 
3 | OCCOCn1cnc2c(O)n3ccnc3nc21 | > 400 | 20 | > 400 | > 400 | 70 (≈ 281 µM) | > 400 | > 400 | > 400 | > 400 | > 400 | 4 (≈ 16 µM) | > 200 | > 200 | 10 | 20 (≈ 80.2 µM) | > 400 | > 400 | 20 |  | 
4 | CCOC(Cn1c(N)nc2c(ncn2COC(CO)CO)c1=O)OCC | > 400 | 20 | > 400 | > 400 | 70 (≈ 188 µM) | > 400 | > 400 | > 400 | > 400 | > 400 | 20 (≈ 53.9 µM) | > 200 | > 100 | 20 | 70 (≈ 188 µM) | > 400 | > 400 | 70 |  | 
5 | OC[C@H]1OC(n2cnc3c(O)n4ccnc4nc32)[C@H](O)[C@@H]1O (some centres not stated) | > 400 | > 400 | > 400 | > 400 | > 400 | > 400 | 400 (≈ 1300 µM) | > 400 | > 400 | 400 (≈ 1300 µM) | > 400 |  | 150 (≈ 488 µM) | > 400 | > 400 |  | > 400 | > 400 | > 400 | > 200
6 | CCOC(Cn1c(N)nc2c(ncn2C2O[C@H](CO)[C@@H](O)[C@H]2O)c1=O)OCC (some centres not stated) | > 400 | 100 | > 200 | > 200 | > 400 | > 200 | > 400 | > 400 | > 400 | > 400 | 100 (≈ 250 µM) | > 200 | > 200 | 100 | > 400 | > 400 | > 200 | > 400 |  | 
7 | Cc1cn2c(O)c3ncn(C4O[C@H](CO)[C@@H](O)[C@H]4O)c3nc2n1 (some centres not stated) | > 400 | > 400 | > 200 | > 200 | > 400 | > 200 | > 200 | > 400 | > 400 | > 200 | > 400 |  | 150 (≈ 467 µM) | > 400 | > 400 |  | > 200 | > 400 | > 400 | > 200
8 | CCOC(Cn1c(N)nc2c(ncn2COCCO)c1=O)OCC | > 400 | > 400 | > 400 | > 400 | 20 (≈ 58.6 µM) | > 400 | > 400 | > 400 | > 400 | > 400 | 70 (≈ 205 µM) | > 200 | > 200 | 20 | > 400 | > 400 | > 400 | > 400 |  | 
9 | Cc1cn2c(O)c3ncn(COC(CO)CO)c3nc2n1 | > 400 | 0.07 | 50 (≈ 170 µM) | 15 (≈ 51.1 µM) | 0.07 (≈ 0.239 µM) | 10 (≈ 34.1 µM) | 4 (≈ 13.6 µM) | 200 (≈ 682 µM) | 20 (≈ 68.2 µM) | 5 (≈ 17 µM) | 0.07 (≈ 0.239 µM) | > 200 | > 200 | 0.07 | 0.07 (≈ 0.239 µM) | > 400 | 4 (≈ 13.6 µM) | 0.07 |  | 
10 | Nc1nc2c(ncn2COCCO)c(=O)[nH]1 [ACYCLOVIR] | 400 (≈ 1780 µM) |  |  |  |  |  |  | 100 (≈ 444 µM) | 40 (≈ 178 µM) | 15 (≈ 66.6 µM) |  |  |  |  |  | > 200 |  |  |  | 
11 | Nc1nc2c(ncn2COC(CO)CO)c(=O)[nH]1 [GANCICLOVIR] | > 400 |  |  |  |  |  |  | 7 (≈ 27.4 µM) | 1 (≈ 3.92 µM) | 1 (≈ 3.92 µM) |  |  |  |  |  | 20 (≈ 78.4 µM) |  |  |  | 
